Reference: ChEMBL document CHEMBL1641494, “Modulation of PPAR subtype selectivity. Part 2: Transforming PPARα/γ dual agonist into α selective PPAR agonist through bioisosteric modification” (Bioorg Med Chem Lett, 2011)
One block for each compound: values may come before it. The source made the active and inactive calls. The calls are words filed in the database; no cut-off is given here.

How the values were obtained:
[1] = molecular target: T1, Peroxisome proliferator-activated receptor alpha (Homo sapiens) (UniProt Q07869); assay: Agonist activity at human PPARalpha in human HepG2 cells co-transfected with PPRE3-TK-luc assessed as induction of transactivation activity at 10 uM by luciferase reporter gene assay relative to control; assay type: functional, cell-based
T1 sequence (whole entry): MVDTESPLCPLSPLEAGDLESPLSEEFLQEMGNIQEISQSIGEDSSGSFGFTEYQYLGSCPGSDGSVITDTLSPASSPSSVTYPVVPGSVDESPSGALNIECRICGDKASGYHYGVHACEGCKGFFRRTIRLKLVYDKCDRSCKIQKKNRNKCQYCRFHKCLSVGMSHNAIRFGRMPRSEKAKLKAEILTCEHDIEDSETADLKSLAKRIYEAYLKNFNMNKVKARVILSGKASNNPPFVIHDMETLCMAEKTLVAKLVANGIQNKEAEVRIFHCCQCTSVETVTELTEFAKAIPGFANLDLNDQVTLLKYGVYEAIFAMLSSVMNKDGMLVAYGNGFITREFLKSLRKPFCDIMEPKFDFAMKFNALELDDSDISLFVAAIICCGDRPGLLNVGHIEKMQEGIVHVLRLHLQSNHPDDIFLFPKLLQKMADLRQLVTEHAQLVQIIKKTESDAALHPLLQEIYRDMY
Method in brief: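 HepG2 cells were transfected with pSG5 vector carrying human PPARα cDNA and co-transfected with PPRE3-TK-luc. Firefly luciferase was read and normalised to β-galactosidase activity measured in an ELISA reader. Compound was tested at 10 µM. Results are expressed as fold induction versus vehicle (1% DMSO).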

Mus musculus [2] = assay: Antihyperlipidemic activity in db/db mouse assessed as reduction of serum triglycerides level at 3 mg/kg, po qd for 7 days relative to control; assay type: functional; design: scale not given: the % may be the effect or the level left
Method in brief: (§1)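 Male db/db mice aged 6–8 weeks were dosed orally once daily for 7 days. Serum triglycerides and glucose were then measured. Results are expressed as % change versus vehicle-treated controls (n = 6).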

Mus musculus [3] = assay: Antihyperglycemic activity in db/db mouse assessed as reduction of serum glucose level at 3 mg/kg, po qd for 7 days relative to control; assay type: functional; design: scale not given: the % may be the effect or the level left; method in brief: as §1
Rattus norvegicus [4] = assay: Antihyperlipidemic activity in Sprague-Dawley rat assessed as reduction of serum triglycerides level at 3 mg/kg, po qd for 14 days relative to control; assay type: functional; design: scale not given: the % may be the effect or the level left
Method in brief: (§2)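 Male Sprague–Dawley rats were fed a high-cholesterol diet for 15 days, then given vehicle or compound by oral gavage once daily for 14 days. Serum TG, total cholesterol, LDL-C and HDL-C were measured. Results are expressed as % change versus vehicle (n = 9).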

Rattus norvegicus [5] = assay: Antihyperlipidemic activity in Sprague-Dawley rat assessed as reduction of serum total cholesterol level at 3 mg/kg, po qd for 14 days relative to control; assay type: functional; design: scale not given: the % may be the effect or the level left; method in brief: as §2
Rattus norvegicus [6] = assay: Antihyperlipidemic activity in Sprague-Dawley rat assessed as reduction of serum LDL-cholesterol level at 3 mg/kg, po qd for 14 days relative to control; assay type: functional; design: scale not given: the % may be the effect or the level left; method in brief: as §2
Rattus norvegicus [7] = assay: Antihyperlipidemic activity in Sprague-Dawley rat assessed as increase of serum HDL-cholesterol level at 3 mg/kg, po qd for 14 days relative to control; assay type: functional; method in brief: as §2
[8] = Tmax in Wistar rat at 30 mg/kg, po; assay type: ADME, organism-based; design: dose 30 mg/kg, route oral; conditions: in vivo
Method in brief: (§3)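 Single oral dose of 30 mpk to fasted male Wistar rats (n = 6). Plasma concentrations were measured by LC–MS, and Tmax, Cmax, T1/2 and AUC(0–∞) were derived. Values are given as mean ± SD.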

[9] = Cmax in Wistar rat at 30 mg/kg, po; assay type: ADME, organism-based; design: dose 30 mg/kg, route oral; conditions: in vivo; method in brief: as §3
[10] = Half life in Wistar rat at 30 mg/kg, po; assay type: ADME, organism-based; design: dose 30 mg/kg, route oral; conditions: in vivo; method in brief: as §3
[11] = AUC (0 to infinity) in Wistar rat at 30 mg/kg, po; assay type: ADME, organism-based; design: time infinity, dose 30 mg/kg, route oral; conditions: plasma; method in brief: as §3
Mus musculus [12] = assay: Antihyperlipidemic activity in db/db mouse assessed as reduction of serum triglycerides level at 30 mg/kg, po qd for 7 days relative to control; assay type: functional; design: scale not given: the % may be the effect or the level left; method in brief: as §1
Mus musculus [13] = assay: Antihyperglycemic activity in db/db mouse assessed as reduction of serum glucose level at 30 mg/kg, po qd for 7 days relative to control; assay type: functional; design: scale not given: the % may be the effect or the level left; method in brief: as §1
Rattus norvegicus [14] = assay: Antihyperlipidemic activity in Sprague-Dawley rat assessed as reduction of serum triglycerides level at 30 mg/kg, po qd for 14 days relative to control; assay type: functional; design: scale not given: the % may be the effect or the level left; method in brief: as §2
Rattus norvegicus [15] = assay: Antihyperlipidemic activity in Sprague-Dawley rat assessed as reduction of serum total cholesterol level at 30 mg/kg, po qd for 14 days relative to control; assay type: functional; design: scale not given: the % may be the effect or the level left; method in brief: as §2
Rattus norvegicus [16] = assay: Antihyperlipidemic activity in Sprague-Dawley rat assessed as reduction of serum LDL-cholesterol level at 30 mg/kg, po qd for 14 days relative to control; assay type: functional; design: scale not given: the % may be the effect or the level left; method in brief: as §2
Rattus norvegicus [17] = assay: Antihyperlipidemic activity in Sprague-Dawley rat assessed as increase of serum HDL-cholesterol level at 30 mg/kg, po qd for 14 days relative to control; assay type: functional; method in brief: as §2

fold change (FC) [1]: 3.48
SMILES: C/C(=N\OCCOc1ccc(C[C@H]2CO[C@@](C)(C(=O)O)OC2)cc1)c1ccc(OC(F)(F)F)cc1

fold change (FC) [1]: 3.61
SMILES: COc1ccc(/C(C)=N/OCCOc2ccc(C[C@H]3CO[C@@](C)(C(=O)O)OC3)cc2)cc1OC

fold change (FC) [1]: 14.7
SMILES: Cc1ccc(-c2nc(COc3ccc(C[C@H]4CO[C@@](C)(C(=O)O)OC4)cc3)c(C)o2)cc1

fold change (FC) [1]: 2.36
SMILES: C/C(=N\OCCOc1ccc(C[C@H]2CO[C@@](C)(C(=O)O)OC2)cc1)c1cccnc1

fold change (FC) [1]: 10.8
SMILES: C/C(=N\OCCOc1ccc(C[C@H]2CO[C@@](C)(C(=O)O)OC2)cc1)c1ccc(C)cc1

fold change (FC) [1]: inactive
SMILES: CN(CCOc1ccc(CC2SC(=O)NC2=O)cc1)c1ccccn1 (configuration not stated)

fold change (FC) [1]: 10.5
SMILES: C/C(=N\OCCOc1ccc(C[C@H]2CO[C@@](C)(C(=O)O)OC2)cc1)c1ccc(F)cc1

fold change (FC) [1]: 15 | Tmax [8]: 0.61 h | Cmax [9]: 0.12 µg/mL | half-life [10]: 14 h | AUC(0-inf) [11]: 1.42 µg·h/mL
SMILES: COc1ccc(/C(C)=N/OCCOc2ccc(C[C@H]3CO[C@@](C)(C(=O)O)OC3)cc2)cc1
Activity (Mus musculus [2]): -53% | Activity (Mus musculus [3]): -45% | Activity (Rattus norvegicus [4]): -54% | Activity (Rattus norvegicus [5]): -56% | Activity (Rattus norvegicus [6]): -68% | Activity (Rattus norvegicus [7]): 68%

fold change (FC) [1]: 5.79
SMILES: C/C(=N\OCCOc1ccc(C[C@H]2CO[C@@](C)(C(=O)O)OC2)cc1)c1ccc(C(F)(F)F)cc1

fold change (FC) [1]: 12.7 | Tmax [8]: 0.65 h | half-life [10]: 1.99 h
SMILES: Cc1ccc(-c2nc(CCCC[C@H]3CO[C@@](C)(C(=O)O)OC3)c(C)o2)cc1
Activity (Mus musculus [12]): -54% | Activity (Mus musculus [13]): -43% | Activity (Rattus norvegicus [14]): -51% | Activity (Rattus norvegicus [15]): -49% | Activity (Rattus norvegicus [16]): -58% | Activity (Rattus norvegicus [17]): 62%

fold change (FC) [1]: 1.37
SMILES: C/C(=N\OCCOc1ccc(C[C@H]2CO[C@@](C)(C(=O)O)OC2)cc1)c1ccc(S(C)(=O)=O)cc1

fold change (FC) [1]: 1.63
SMILES: C/C(=N\OCCOc1ccc(C[C@H]2CO[C@@](C)(C(=O)O)OC2)cc1)c1ccc2c(c1)CCCC2

fold change (FC) [1]: 10.8
SMILES: C/C(=N\OCCOc1ccc(C[C@H]2CO[C@@](C)(C(=O)O)OC2)cc1)c1ccccc1

fold change (FC) [1]: 1.76
SMILES: C/C(=N\OCCOc1ccc(C[C@H]2CO[C@@](C)(C(=O)O)OC2)cc1)c1ccc2ccccc2c1
